Common to all, as to assay type: functional, cell-based
A short description of experiment [1]: Antiproliferative activity against human SKOV3 cells after 72 hrs by MTT assay. The note with it: SK-OV-3, 72 h. The procedure, abridged:
(§1)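 MTT viability after 72 h continuous exposure. Cells seeded 24 h beforehand at 2,000/well (adherent) or 10,000/well (suspension), then given 0, 0.01, 0.1, 0.5, 1.0 or 10.0 μM compound diluted from 10 mM DMSO stock into RPMI or DMEM with 10% FBS, 37°C, 5% CO2. IC50 taken as concentration killing 50% of cells versus untreated culture.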
A general note: Tetrazolium assays rely on reduction of a dye to a coloured formazan, in cell work by metabolically active cells.

Experiment [2] is described as follows: Antiproliferative activity against human HL60 cells after 72 hrs by MTT assay. To be noted: HL-60, 72 h. The method in brief:
as §1

The nature of experiment [3]: Antiproliferative activity against human HL60/ADR cells after 72 hrs by MTT assay. The method in brief: as §1

The structures appear in SMILES notation.

In general, IC50 refers to the concentration that inhibits the measured activity by half. The low end stands for inhibition by little substance, the high end for a need for much substance. For the compound `COc1ccc(C2CC(c3ccc4ccccc4c3)=NN2/C=C2\SC(=S)N(c3ccc(OC(C)=O)cc3)C2=O)cc1` (stereo unspecified), the IC50 is 1.1 µM in experiment [1] and above 10 µM in experiment [2].
`O=C1NC(=S)S/C1=C\N1N=C(c2ccc3ccccc3c2)CC1c1ccc(Cl)cc1` (stereo unspecified): the IC50 in experiment [1] was found to be 0.163 µM; in experiment [2] it was 0.4 µM.
On to `CN1C(=O)/C(=C/N2N=C(c3ccc4ccccc4c3)CC2c2ccccc2O)SC1=S` (stereo unspecified), for which the IC50 in experiment [1] and in experiment [2] was above 10 µM in each case.
On to `O=C1/C(=C/N2N=C(c3ccccc3)CC2c2ccccc2O)SC(=S)N1c1cccnc1` (stereo unspecified), for which the IC50 in experiment [1] was above 10 µM; in experiment [2], 0.72 µM.
Taken in the same sequence, the figures for `CCN1C(=O)/C(=C/N2N=C(c3ccccc3)CC2c2ccccc2O)SC1=S` (stereo unspecified) were above 10 µM and above 10 µM.
On to `CC(=O)Oc1ccc(N2C(=O)/C(=C/N3N=C(c4ccc5ccccc5c4)CC3c3ccc(Cl)cc3)SC2=S)cc1` (stereo unspecified), for which the IC50 in experiment [1] is above 10 µM; in experiment [2] it was 1.8 µM.
The matching figures for `CC(=O)Oc1cccc(N2C(=O)/C(=C/N3N=C(c4ccccc4)CC3c3ccc(N(C)C)cc3)SC2=S)c1` (stereo unspecified): above 10 µM and 0.1 µM.
As to `O=C1NC(=S)S/C1=C\N1N=C(c2ccc(Cl)cc2)CC1c1ccc(Cl)cc1` (stereo unspecified), the IC50 was 9.14 µM in experiment [1] and above 10 µM in experiment [2].
The matching figures for `CCOC(=O)CCN1C(=O)/C(=C/N2N=C(c3ccccc3)CC2c2ccccc2O)SC1=S` (stereo unspecified): above 10 µM and above 10 µM.
Take `CN1C(=O)/C(=C/N2N=C(c3ccccc3)CC2c2ccccc2O)SC1=S` (stereo unspecified): the IC50 in experiment [1] came out at 0.341 µM; in experiment [2], 2.88 µM.
As for `O=C1/C(=C/N2N=C(c3ccccc3)CC2c2ccccc2O)SC(=S)N1c1cccc(C(F)(F)F)c1` (stereo unspecified), the IC50 in experiment [1] and in experiment [2] was above 10 µM in each case.
In the case of `CC(=O)Oc1ccc(N2C(=O)/C(=C/N3N=C(c4ccc(Cl)cc4)CC3c3ccc(Cl)cc3)SC2=S)cc1` (stereo unspecified), the IC50 in experiment [1] and in experiment [2] was above 10 µM throughout.
With `O=C1/C(=C/N2N=C(c3ccc4ccccc4c3)CC2c2ccccc2O)SC(=S)N1c1cccnc1` (stereo unspecified), the IC50 in experiment [1] was found to be 5.59 µM; in experiment [2], 4.06 µM.
With `O=C1NC(=S)/C(=C/N2N=C(c3ccccc3)CC2c2ccccc2O)S1` (stereo unspecified), the 50% inhibitory concentration (IC50) worked out at 7.87 µM in experiment [1] and 0.99 µM in experiment [2].
Take `CC(=O)Oc1ccc(N2C(=O)/C(=C/N3N=C(c4ccc5ccccc5c4)CC3c3ccccc3O)SC2=S)cc1` (stereo unspecified): the IC50 in experiment [1] is above 10 µM; in experiment [2] it was 0.5 µM.
On to `COc1cccc2c1C(=O)c1c(O)c3c(c(O)c1C2=O)C[C@@](O)(C(=O)CO)C[C@@H]3O[C@H]1C[C@H](N)[C@H](O)[C@H](C)O1` [DOXORUBICIN], for which the half-inhibitory concentration (IC50) amounted to 0.073 µM in experiment [1], 0.051 µM in experiment [2] and 8.8 µM in experiment [3].
For `CC(=O)Oc1cccc(N2C(=O)/C(=C/N3N=C(c4ccc5ccccc5c4)CC3c3ccc(Cl)cc3)SC2=S)c1` (stereo unspecified), the values for the IC50 in experiment [1] and in experiment [2] were 2.39 µM and 1.02 µM, respectively.
Taken in the same sequence, the figures for `O=C1NC(=S)/C(=C/N2N=C(c3ccc4ccccc4c3)CC2c2ccc(Cl)cc2)S1` (stereo unspecified) were above 10 µM and 0.156 µM.
Taken in the same sequence, the figures for `CN(C)c1ccc(C2CC(c3ccccc3)=NN2/C=C2\SC(=S)NC2=O)cc1` (stereo unspecified) were above 10 µM and above 10 µM.
Taken in the same sequence, the figures for `CC(=O)Oc1ccc(N2C(=O)/C(=C/N3N=C(c4ccccc4)CC3c3ccccc3O)SC2=S)cc1` (stereo unspecified) were 0.244 µM and 9.4 µM.

These data come from ChEMBL document CHEMBL3804789, “5-Ene-4-thiazolidinones induce apoptosis in mammalian leukemia cells” (Eur J Med Chem, 2016).
